Measured values: ChEMBL document CHEMBL3739414, “Synthesis and biological evaluation of methylated scutellarein analogs based on metabolic mechanism of scutellarin in vivo” (Eur J Med Chem, 2015)
In brackets after ≈: the same amount, converted by molar mass.

What was measured:
[1] = Antioxidant activity in rat PC12 cells assessed as inhibition of H2O2-induced cytotoxicity at 25 uM after 4 hrs by MTT assay; type: functional; settings: PC-12, 4 h
Summary of the method: (§1)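 PC12 cells seeded at 5×10^4 cells/ml and cultured 24 h at 37 °C, 5% CO2. The model group got 400 µM H2O2 for 1 h before drug at 25 or 50 µM; the control group got serum-free DMEM. Five wells per group. MTT 4 h at 37 °C, formazan dissolved in DMSO, absorbance read at 517 nm; inhibiting rate of H2O2 cytotoxicity calculated from absorbance.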

[2] = tested on: Plasma; assay: Antithrombotic activity in New Zealand white rabbit platelet-poor plasma assessed as reduction of fibrinogen at 100 uM after 3 mins (reference value: 7.02+/- 0.16 g/L)
[3] = Antioxidant activity assessed as DPPH radical scavenging activity after 30 mins; type: physicochemical
Summary of the method: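 Sample in DMSO at 5–500 μM mixed 1:1 with 0.2 mM DPPH in ethanol; DMSO control. Reaction 30 min at 25 °C, absorbance at 517 nm. Scavenging % = [1 − (A1 − A2)/A0] × 100, with a no-DPPH sample blank. IC50 = concentration giving 50% loss of DPPH radical.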

[4] = N-octanol/0.1 M HCl partition coefficient, log P of the compound after 5 hrs by spectrophotometric analysis; type: physicochemical
Summary of the method: (§2)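 Shake-flask method. Stock (10 µg/ml) diluted into buffer (0.1 mol/L HCl, 0.15 mol/L NaCl or 0.15 mol/L NaHCO3) and mixed with an equal volume of mutually saturated n-octanol, protected from light. Vortexed 3 min, then shaken 5 h at 25 °C. Both phases read at 334 nm; logP = log([C]octanol/[C]aqueous).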

[5] = tested on: Plasma; assay: Antithrombotic activity in New Zealand white rabbit platelet-poor plasma assessed as increase of activated partial thromboplastin time at 100 uM after 3 mins (reference value: 30.58 +/- 1.55 seconds); type: functional, Oryctolagus cuniculus
Summary of the method: (§3)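 Citrated blood (3.8% citrate, 1:9) spun 3000 rpm for 10 min to give platelet-poor plasma. Compounds dissolved in 80% ethanol at 100 μM. Kit assays run on a coagulometer at 37 °C with 3 min incubations. TT: plasma, then thrombin plus sample. PT: plasma, then thromboplastin plus sample. APTT: sample, plasma and activator. FIB: plasma, FIB reagent and sample. Mean ± S.D., n = 4.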

[6] = Aqueous solubility of the compound in water after 1 hr by UV-vis spectrophotometer analysis; type: physicochemical
Summary of the method: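 Standard curves from methanol solutions at 0.1–10 µg/ml, UV read at 334 nm. Compound (150 µg) dissolved in 10 ml water by ultrasound for 1 h at room temperature, left 30 min, centrifuged. Supernatant measured by UV scan and solubility read from the standard curve.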

[7] = tested on: Plasma; assay: Antithrombotic activity in New Zealand white rabbit platelet-poor plasma assessed as increase of thrombin time at 100 uM after 3 mins (reference value: 20.25 +/- 1.02 seconds); type: functional, Oryctolagus cuniculus; summary of the method: as §3
[8] = tested on: Plasma; assay: Antithrombotic activity in New Zealand white rabbit platelet-poor plasma assessed as increase of prothrombin time at 100 uM after 3 mins (reference value: 4.99 +/- 0.18 seconds); type: functional, Oryctolagus cuniculus; summary of the method: as §3
[9] = Antioxidant activity in rat PC12 cells assessed as inhibition of H2O2-induced cytotoxicity at 50 uM after 4 hrs by MTT assay; type: functional; settings: PC-12, 4 h; summary of the method: as §1
[10] = N-octanol/0.15 M NaCl partition coefficient, log P of the compound after 5 hrs by spectrophotometric analysis; type: physicochemical; summary of the method: as §2
[11] = N-octanol/0.15 M NaHCO3 partition coefficient, log P of the compound after 5 hrs by spectrophotometric analysis; type: physicochemical; summary of the method: as §2

Row | SMILES | inhibition at 25 µM [1] [%] | Activity [2] [g/L] | IC50 [3] [µM] | logP at 5 h [4] | APTT [5] [s] | solubility at 1 h [6] [µg/mL] | TT [7] [s] | PT [8] [s] | inhibition at 50 µM [9] [%] | logP at 5 h [10] | logP at 5 h [11]
1 | COc1cc2oc(-c3ccc(O)cc3)cc(=O)c2c(O)c1OC [CIRSIMARITIN] | 52.2 | 5.65 | 190 | 2.19 | 39.42 | 1.53 (≈ 4.87 µM) | 25.1 | 6.95 | 76.1 | 2.14 | 1.81
2 | O=C(O)[C@H]1O[C@@H](Oc2cc3oc(-c4ccc(O)cc4)cc(=O)c3c(O)c2O)[C@H](O)[C@@H](O)[C@@H]1O [SCUTELLARIN] | 53.1 | 6.13 | 27.9 | 0.592 | 34.18 |  | 23.08 | 6.28 | 79.2 | 0.365 | -0.0513
3 | COc1ccc(-c2cc(=O)c3c(O)c(OC)c(OC)cc3o2)cc1 [SALVIGENIN] | 11.1 | 5.96 | 463 | 2.64 | 36 | 0.31 (≈ 0.944 µM) | 29.03 | 6.75 | 20.4 | 2.55 | 2.27
4 | COc1ccc(-c2cc(=O)c3c(O)c(O)c(OC)cc3o2)cc1 [LADANEIN] | 48.2 | 5.94 | 159 | 1.94 | 38.28 | 3.2 (≈ 10.2 µM) | 23.33 | 6.93 | 74.3 | 1.79 | 1.4
5 | COc1c(O)cc2oc(-c3ccc(O)cc3)cc(=O)c2c1O [HISPIDULIN] | 62.4 | 5.38 | 23.7 | 1.77 | 33.1 | 4.27 (≈ 14.2 µM) | 25.96 | 6.25 | 88 | 1.68 | 1.02
6 | COc1ccc(-c2cc(=O)c3c(O)c(OC)c(O)cc3o2)cc1 [PECTOLINARIGENIN] | 44.2 | 5.92 | 170 | 2.14 | 30.48 | 1.36 (≈ 4.33 µM) | 27.45 | 6.53 | 68.1 | 2.09 | 1.86
7 | COc1cc2oc(-c3ccc(O)cc3)cc(=O)c2c(O)c1O | 56.2 | 5.74 | 30.2 | 1.59 | 34.49 | 4.56 (≈ 15.2 µM) | 25.48 | 6.55 | 82.3 | 1.54 | 1.03
8 | O=c1cc(-c2ccc(O)cc2)oc2cc(O)c(O)c(O)c12 [SCUTELLAREIN] | 64.6 | 6.84 | 22.6 | 0.892 | 36.65 |  | 24.4 | 5.93 | 91.2 | 0.772 | 0.48
9 | COc1ccc(-c2cc(=O)c3c(O)c(O)c(O)cc3o2)cc1 | 63.3 | 5.67 | 25.3 | 1.65 | 31.53 | 6.31 (≈ 21 µM) | 24.98 | 6.4 | 89.4 | 1.41 | 0.785
10 | COc1c(O)c(O)cc2oc(-c3ccc(O)cc3)cc(=O)c12 | 54.4 | 5.58 | 28.9 | 1.55 | 30.53 | 5.72 (≈ 19 µM) | 22.6 | 6.65 | 81.4 | 1.47 | 0.892
